# Reference: ChEMBL document CHEMBL4028848, “Discovery of N-{4-[5-(4-Fluorophenyl)-3-methyl-2-methylsulfanyl-3H-imidazol-4-yl]-pyridin-2-yl}-acetamide (CBS-3595), a Dual p38α MAPK/PDE-4 Inhibitor with Activity against TNFα-Related Diseases” (J Med Chem, 2017)
# Activity calls are given as the source filed them. The rule behind the calls is not given here.
# Columns and labels:
# [1] = Fraction unbound in human plasma; assay type: ADME, cell-free
# Outline: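 Plasma protein binding measured in human, Sprague–Dawley rat and Cynomolgus monkey plasma at 1, 10 and 30 μM compound. Reported as unbound fraction (%).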
# Homo sapiens [2] = organism: Homo sapiens; assay: Inhibition of PDE4 in human U937 cells assessed as [3H]cAMP hydrolysis at 1 uM relative to control; assay type: cell-based
# [3] = Cmax in human at 0.5 mg, po administered as single dose; assay type: ADME, organism-based; parameters: dose 0.5 mg, route oral; settings: in vivo
# Homo sapiens [4] = assay: AUC (infinity) in human assessed as roflumilast N-oxide formation at 0.5 mg, po administered as single dose; assay type: ADME, organism-based; parameters: dose 0.5 mg, route oral, time infinity; settings: in vivo
# Homo sapiens [5] = organism: Homo sapiens; assay: Inhibition of PDE4 in LPS-stimulated human whole blood assessed as decrease in leukotriene B4 level in plasma
# Rattus norvegicus [6] = assay: In vivo inhibition of P38 MAPKalpha in Lewis rat assessed as decrease in LPS-stimulated TNFalpha level in serum at 10 mg/kg, po pretreated for 1 hr followed by LPS addition measured after 1.5 hrs post dose relative to control; assay type: functional
# Outline: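 Lewis rats, n = 8/group: females dosed orally at 10 mg/kg at −1, −3 or −5 h relative to LPS challenge, plus one male group dosed at −1 h. Male and female vehicle controls were given at −1 h. Serum TNFα was measured after LPS and compared with vehicle.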
# Homo sapiens [7] = assay: Cmax in human assessed as roflumilast N-oxide formation at 0.5 mg, po administered as single dose; assay type: ADME, organism-based; parameters: dose 0.5 mg, route oral; settings: in vivo
# [8] = AUC (infinity) in human at 0.5 mg, po administered as single dose; assay type: ADME, organism-based; parameters: dose 0.5 mg, time infinity, route oral; settings: in vivo
# Liver [9] = assay: Drug level in rat liver microsomes treated with CBS-3595 at 10 to 100 uM; assay type: ADME, microsome
# Outline: (§1)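 Test compound incubated at 10, 30 and 100 μM with liver microsomes from rat, Cynomolgus monkey or human, and metabolites monitored.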
# Liver [10] = assay: Drug level in human liver microsomes treated with CBS-3595 at 10 to 100 uM; assay type: ADME, microsome; outline: as §1
# [11] = Drug level in cynomolgus monkey liver microsomes treated with CBS-3595 at 10 to 100 uM; assay type: ADME, Macaca fascicularis, microsome; outline: as §1
# Rattus norvegicus [12] = assay: In vivo inhibition of P38 MAPKalpha in Lewis rat assessed as decrease in LPS-stimulated TNFalpha level in serum at 30 mg/kg pretreated for 3 hrs followed by LPS addition measured after 1.5 hrs post dose; assay type: functional, organism-based
# Rattus norvegicus [13] = assay: In vivo inhibition of P38 MAPKalpha in Sprague-Dawley rat assessed as decrease in LPS-stimulated TNFalpha level in serum at 3 mg/kg, po pretreated for 1 hr followed by LPS addition measured after 2 hrs relative to control; assay type: functional
# Rattus norvegicus [14] = assay: In vivo inhibition of P38 MAPKalpha in Lewis rat assessed as decrease in LPS-stimulated TNFalpha level in serum at 30 mg/kg pretreated for 1 hrs followed by LPS addition measured after 1.5 hrs post dose; assay type: functional, organism-based
# [15] = molecular target: Mitogen-activated protein kinase 14 (Homo sapiens, UniProt Q16539); assay: Inhibition of p38alpha MAPK (unknown origin)
# [16] = Apparent permeability in human Caco2 cells at 10 uM; assay type: ADME, cell-based; settings: Caco-2
# Rattus norvegicus [17] = assay: Antiarthritic activity in Lewis rat assessed as collagen oligomeric matrix protein level in serum at 1 mg/kg, po qd administered for 10 days (Rbv = 0.17 +/- 0.02 U/l); assay type: functional
# Outline: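 Collagen-induced arthritis in male Lewis rats (5–6 per group). Groups received vehicle, dexamethasone 1 mg/kg, test item 50 mg/kg once daily, or 25 mg/kg twice daily for 10 days. Body weight, arthritic score and paw volume were monitored, and serum COMP was measured at the end.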
# Chain of Mitogen-activated protein kinase 14 (Q16539 whole entry): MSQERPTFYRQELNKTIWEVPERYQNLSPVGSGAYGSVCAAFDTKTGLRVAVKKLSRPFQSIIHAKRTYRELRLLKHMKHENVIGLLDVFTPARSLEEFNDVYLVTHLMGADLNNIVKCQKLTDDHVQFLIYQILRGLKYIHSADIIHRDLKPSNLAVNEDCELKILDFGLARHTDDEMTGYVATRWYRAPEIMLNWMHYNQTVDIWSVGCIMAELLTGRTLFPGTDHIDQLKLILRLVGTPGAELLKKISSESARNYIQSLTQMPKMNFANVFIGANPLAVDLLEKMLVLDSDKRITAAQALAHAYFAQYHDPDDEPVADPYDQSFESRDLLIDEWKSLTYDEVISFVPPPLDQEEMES
compound,measurement,setting,value
O=C(Nc1c(Cl)c[n+]([O-])cc1Cl)c1ccc(OC(F)F)c(OCC2CC2)c1,fraction unbound,[1],0.04
O=C(Nc1c(Cl)cncc1Cl)c1ccc(OC(F)F)c(OCC2CC2)c1 [ROFLUMILAST],inhibition,Homo sapiens [2],94%
same,fraction unbound,[1],0.02
same,Cmax,[3],13.1 nM
same,AUC,Homo sapiens [4],0.8379 µM·h
same,inhibition,Homo sapiens [5],Dose-dependent effect
same,inhibition in vivo at 10 mg/kg,Rattus norvegicus [6],67%
same,Cmax,Homo sapiens [7],22.4 nM
same,AUC(0-inf),[8],0.0868 µM·h
Cn1c(S(C)(=O)=O)nc(-c2ccc(F)cc2)c1-c1ccnc(N)c1,Drug metabolism,Liver [9],Metabolite_Detected
same,Drug metabolism,Liver [10],Metabolite_Detected
same,Drug metabolism,[11],Metabolite_Detected
C[S+]([O-])c1ccc(-c2nc(-c3ccc(F)cc3)c(-c3ccncc3)[nH]2)cc1 (centres undefined) [SB-203580],inhibition,Rattus norvegicus [12],Active
same,inhibition,Homo sapiens [5],inactive
same,inhibition in vivo at 3 mg/kg,Rattus norvegicus [13],37%
same,inhibition,Rattus norvegicus [14],Active
CC(=O)Nc1cc(-c2c(-c3ccc(F)cc3)nc([S@@+](C)[O-])n2C)ccn1,IC50,[15],129 nM
CC(C)NCC(O)COc1cccc2ccccc12 (centres undefined) [PROPRANOLOL],Papp at 10 µM,[16],71.1 ×10⁻⁶ cm/s
C[C@@H]1C[C@H]2[C@@H]3CCC4=CC(=O)C=C[C@]4(C)[C@@]3(F)[C@@H](O)C[C@]2(C)[C@@]1(O)C(=O)CO [DEXAMETHASONE],Activity,Rattus norvegicus [17],0.03 U/L
